One compound from ChEMBL document CHEMBL1152866, “Modulation of gene expression via disruption of NF-kappaB signaling by a bacterial small molecule” (Science, 2008) can be followed below.

Activity calls are given as the source filed them. No cut-off for these calls is given here.

For assay [1], the system named is BMDM. As to the kind of experiment: Inhibition of LPS-induced IFNbeta mRNA expression in mouse BMDM up to 3 hrs by Northern blot analysis. In kind it is functional, cell-based.
Assay [2] has as its target T1, Inhibitor of nuclear factor kappa-B kinase subunit alpha (Homo sapiens) (UniProt O15111).
T1 sequence (whole entry): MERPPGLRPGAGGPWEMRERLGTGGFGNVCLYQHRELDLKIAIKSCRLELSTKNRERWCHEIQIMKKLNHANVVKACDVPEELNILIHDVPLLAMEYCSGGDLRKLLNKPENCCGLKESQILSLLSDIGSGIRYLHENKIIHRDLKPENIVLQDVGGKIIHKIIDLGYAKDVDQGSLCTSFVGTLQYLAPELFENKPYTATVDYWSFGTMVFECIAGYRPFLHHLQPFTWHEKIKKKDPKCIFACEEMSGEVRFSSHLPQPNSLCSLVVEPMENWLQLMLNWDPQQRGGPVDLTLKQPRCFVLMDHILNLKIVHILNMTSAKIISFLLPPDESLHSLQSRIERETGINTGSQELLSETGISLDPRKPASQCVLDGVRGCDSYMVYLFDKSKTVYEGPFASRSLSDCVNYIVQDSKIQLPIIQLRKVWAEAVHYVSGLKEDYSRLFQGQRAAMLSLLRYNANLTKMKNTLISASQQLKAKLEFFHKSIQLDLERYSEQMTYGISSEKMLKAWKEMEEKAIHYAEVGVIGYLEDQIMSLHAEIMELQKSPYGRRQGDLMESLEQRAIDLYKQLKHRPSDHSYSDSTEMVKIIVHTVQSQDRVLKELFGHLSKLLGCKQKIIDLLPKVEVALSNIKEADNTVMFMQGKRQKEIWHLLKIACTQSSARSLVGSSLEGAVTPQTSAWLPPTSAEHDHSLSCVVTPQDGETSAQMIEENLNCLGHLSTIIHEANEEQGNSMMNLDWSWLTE
As to the kind of experiment: Inhibition of IkappaBalpha in human WI38 cells assessed after 2 hrs by Western blot analysis. The settings on record: WI-38. In kind it is cell-based. The essentials:
(§1)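 WI38 lung fibroblasts and bronchial epithelial cells were stimulated for 2 hours. The same Western blot was probed for PARP cleavage, total IκBα and phosphorylated IκBα.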

For assay [3], the target named is T1, Inhibitor of nuclear factor kappa-B kinase subunit alpha (Homo sapiens). As to the kind of experiment: Inhibition of IkappaBalpha phosphorylation in human bronchial epithelial cells assessed after 2 hrs by Western blot analysis. Format: cell-based. The settings on record: Epithelial cell. The procedure, abridged: as §1
Background: In western blotting, separated proteins are transferred to a membrane and probed.

The subject of assay [4] is Macrophage. The assay can be described thus: Inhibition of LPS-induced IkappaBalpha expression in C57BL/6 mouse alveolar macrophages measured up to 120 mins by Western blot analysis. In kind it is functional, cell-based.
For assay [5], the system named is MEF. As to the kind of experiment: Inhibition of TNF-induced IkappaBbeta expression in mouse MEF up to 120 mins by Western blot analysis. Format: functional, cell-based.
The target in assay [6] is T2, Inhibitor of nuclear factor kappa-B kinase subunit alpha (Mus musculus) (UniProt Q60680).
T2 sequence (whole entry): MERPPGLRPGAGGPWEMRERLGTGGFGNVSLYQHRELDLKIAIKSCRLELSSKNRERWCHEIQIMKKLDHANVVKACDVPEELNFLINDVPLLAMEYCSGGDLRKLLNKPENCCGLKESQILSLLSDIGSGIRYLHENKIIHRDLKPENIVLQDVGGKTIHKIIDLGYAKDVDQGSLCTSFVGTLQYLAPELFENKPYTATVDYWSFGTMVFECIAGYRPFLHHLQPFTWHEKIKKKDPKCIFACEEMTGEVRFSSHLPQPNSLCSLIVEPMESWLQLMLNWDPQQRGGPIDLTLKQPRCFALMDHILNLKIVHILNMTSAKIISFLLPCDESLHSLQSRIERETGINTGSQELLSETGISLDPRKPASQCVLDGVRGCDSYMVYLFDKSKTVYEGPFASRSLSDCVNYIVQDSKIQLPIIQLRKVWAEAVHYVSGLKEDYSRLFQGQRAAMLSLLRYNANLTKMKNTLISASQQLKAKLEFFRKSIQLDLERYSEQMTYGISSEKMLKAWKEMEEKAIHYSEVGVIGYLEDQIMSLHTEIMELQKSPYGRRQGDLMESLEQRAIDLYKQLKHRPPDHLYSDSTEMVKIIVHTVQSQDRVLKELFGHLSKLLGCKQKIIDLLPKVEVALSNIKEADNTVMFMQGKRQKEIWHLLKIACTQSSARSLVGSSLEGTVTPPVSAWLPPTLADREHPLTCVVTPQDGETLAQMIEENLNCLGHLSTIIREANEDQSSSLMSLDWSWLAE
As to the kind of experiment: Inhibition of LPS-induced IkappaBalpha phosphorylation in mouse BMDM measured up to 120 mins by Western blot analysis.

In assay [7] the test system is BMDM. As to the kind of experiment: Inhibition of LPS-induced c-jun mRNA expression in mouse BMDM up to 3 hrs by Northern blot analysis. Format: functional, cell-based.
In assay [8] the test system is BMDM. The assay can be described thus: Inhibition of LPS-induced TNF mRNA expression in mouse BMDM up to 3 hrs by Northern blot analysis. Format: functional, cell-based.
In assay [9] the test system is Macrophage. As to the kind of experiment: Inhibition of LPS-induced TNF mRNA expression in mouse alveolar macrophages after 90 mins by Northern blot analysis. Format: functional, cell-based.
Assay [10] deals with BMDM. As to the kind of experiment: Inhibition of heat-killed Staphylococcus aureus-induced TNF mRNA expression in mouse BMDM by Northern blot analysis. Format: functional, cell-based.
Assay [11] has as its system MEF. The assay can be described thus: Effect on TNF-induced c-jun mRNA expression in MEF by Northern blot analysis. Format: functional, cell-based. The settings on record: Mus musculus.
The test system of assay [12] is BMDM. The assay can be described thus: Inhibition of heat-killed Staphylococcus aureus-induced IL1-beta mRNA expression in mouse BMDM by Northern blot analysis. In kind it is functional.
Assay [13] deals with BMDM. As to the kind of experiment: Inhibition of LPS-induced IkBbeta degradation in mouse BMDM treated 2 hrs after LPS challenge measured up to 120 mins by Western blot analysis. Format: functional, cell-based.
In assay [14] the test system is BMDM. As to the kind of experiment: Inhibition of LPS-induced RANTES mRNA expression in mouse BMDM up to 3 hrs by Northern blot analysis. In kind it is functional, cell-based.
Assay [15] deals with MAP kinase p38 (Mus musculus) (UniProt P47811+O08911+Q9WUI1+Q9Z1B7). As to the kind of experiment: Inhibition of TNF-induced p38 phosphorylation in mouse MEF up to 120 mins by Western blot analysis.
Assay [16] has as its target T2, Inhibitor of nuclear factor kappa-B kinase subunit alpha (Mus musculus). The assay can be described thus: Inhibition of LPS-induced IkappaBalpha phosphorylation in C57BL/6 mouse alveolar macrophages measured up to 120 mins by Western blot analysis.
In assay [17] the test system is PBMC. As to the kind of experiment: Inhibition of LPS-induced IkappaBalpha mRNA expression in human PBMC up to 50 uM by Northern blot analysis. In kind it is functional, cell-based.
The test system of assay [18] is MEF. The assay can be described thus: Inhibition of TNF-induced RelA expression in mouse MEF up to 120 mins by Western blot analysis. Format: functional, cell-based.
In assay [19] the test system is BMDM. As to the kind of experiment: Inhibition of heat-killed Staphylococcus aureus-induced RANTES mRNA expression in mouse BMDM by Northern blot analysis. In kind it is functional, cell-based.
Assay [20] relates to PBMC. As to the kind of experiment: Inhibition of LPS-induced TNF mRNA expression in human PBMC up to 50 uM by Northern blot analysis. Format: functional, cell-based.
Assay [21] has as its system MEF. As to the kind of experiment: Inhibition of LPS-induced IkappaBalpha mRNA expression in MEF after 90 mins by Northern blot analysis. In kind it is functional, cell-based. The settings on record: Mus musculus.
Assay [22] deals with BMDM. As to the kind of experiment: Inhibition of LPS-induced IkBbeta protein level in mouse BMDM treated 2 hrs after LPS challenge measured up to 120 mins by Western blot analysis. Format: functional, cell-based.
The test system of assay [23] is Macrophage. The assay can be described thus: Inhibition of LPS-induced c-jun mRNA expression in mouse alveolar macrophages after 90 mins by Northern blot analysis. In kind it is functional, cell-based.
Assay [24] addresses T1, Inhibitor of nuclear factor kappa-B kinase subunit alpha (Homo sapiens). The assay can be described thus: Inhibition of LPS-induced IkappaBalpha phosphorylation in human THP1 cells measured up to 120 mins by Western blot analysis. In kind it is cell-based. Conditions: THP-1.

For `CCCCCCCCCC(=O)CC(=O)N[C@H]1CCOC1=O`, the Activity result in the assay on BMDM [1], in the assay on BMDM [7], in the assay with BMDM [8], in the assay with Macrophage [9], with BMDM [14] and in the assay on MEF [21] was “Dose-dependent effect” in each case. Besides, the Activity entry in the assay on Macrophage [23] is “Dose-dependent effect”. The result (in [2]; in [3]; in the assay on Macrophage [4]; in the assay with MEF [5]; in [6]; in the assay on BMDM [10]) was Active. Moreover, the result (in the assay with MEF [11]; in the assay with BMDM [12]; with BMDM [13]; in assay [15]; in assay [16]; in the assay on PBMC [17]) was Active. The outcome (in the assay with MEF [18]; in the assay on BMDM [19]; in the assay with PBMC [20]; in [24]) was Active. Further, in the assay with BMDM [22], the outcome was inactive.
